Calls of active or inactive are those of the source. The calls are words filed in the database; no cut-off is given here.
Tests used:
PC-3 [1] = experiment: Induction of apoptosis in human PC3 cells assessed as necrotic cells at 1.25 uM after 72 hrs by Annexin V-APC/7-AAD or propidium iodide staining-based flow cytometric analysis (reference value: 2.43%); type: functional
PC-3 [2] = experiment: Induction of apoptosis in human PC3 cells assessed as viable cells at 0.31 uM after 72 hrs by Annexin V-APC/7-AAD or propidium iodide staining-based flow cytometric analysis (reference value: 88.74%); type: functional; conditions: PC-3, 72 h, read-out: Activity
PC-3 [3] = experiment: Induction of apoptosis in human PC3 cells assessed as reduction in mitochondrial membrane potential at 0.31 uM after 48 hrs by JC-1 staining-based flow cytometric analysis (reference value: 1.86%); type: functional; design: scale not given: the % may be the effect or the level left
How it was run: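 After overnight culture, PC-3 cells were treated in triplicate with 0, 0.16, 0.31 or 1.25 μM, or vehicle, for 48 h. They were then loaded with JC-1, and the proportion with depolarized mitochondrial membrane potential was counted by flow cytometry.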

PC-3 [4] = experiment: Induction of apoptosis in human PC3 cells assessed as rupture of cell membrane at 0.16 to 1.25 uM after 48 hrs by Hoechst 33258 staining-based fluorescent microscopic analysis; type: functional
How it was run: (§1)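 PC-3 cells grown on sterile cover slips were exposed to 0, 0.16, 0.31 or 1.25 μM, or vehicle, for 48 h. Then fixed with 4% paraformaldehyde for 10 min, washed twice in PBS, stained with Hoechst 33258 for 5 min and washed again. Nuclei imaged at 350 nm excitation and 460 nm emission.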

PC-3 [5] = experiment: Induction of apoptosis in human PC3 cells assessed as early apoptotic cells at 1.25 uM after 72 hrs by Annexin V-APC/7-AAD or propidium iodide staining-based flow cytometric analysis (reference value: 4.09%); type: functional
PC-3 [6] = experiment: Induction of apoptosis in human PC3 cells assessed as reduction in adherent cells at 0.16 to 1.25 uM after 48 hrs by Hoechst 33258 staining-based fluorescent microscopic analysis; type: functional, cell-based; how it was run: as §1
PC-3 [7] = experiment: Induction of apoptosis in human PC3 cells assessed as cell shrinkage at 0.16 to 1.25 uM after 48 hrs by Hoechst 33258 staining-based fluorescent microscopic analysis; type: functional; how it was run: as §1
[8] = Induction of apoptosis in human LO2 cells assessed as viable cells at 1.25 uM after 72 hrs by Annexin V-FITC/7-AAD or propidium iodide staining-based flow cytometric analysis (reference value: 94.26%); type: cell-based, L02; conditions: read-out: Activity
HepG2 [9] = experiment: Induction of apoptosis in human HepG2 cells assessed as necrotic cells at 0.6 uM after 72 hrs by Annexin V-APC/7-AAD or propidium iodide staining-based flow cytometric analysis (reference value: 1.87%); type: functional
HepG2 [10] = experiment: Cell cycle arrest in human HepG2 cells assessed as accumulation at S phase at 0.6 uM after 72 hrs by propidium iodide staining-based flow cytometric analysis (reference value: 44.6%); type: functional
How it was run: (§2)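 Concentrations used were 0, 0.3, 0.6 and 1.2 μM in HepG2 and 0, 0.16, 0.31 and 1.25 μM in PC-3, with untreated cells as control, for 72 h. Cells were trypsinized, washed in PBS, fixed in cold ethanol at 4 °C overnight, then incubated 30 min in PBS containing RNase A and propidium iodide. DNA content was read by flow cytometry to give phase distribution.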

L02 [11] = experiment: Induction of apoptosis in human LO2 cells assessed as necrotic cells at 1.2 uM after 72 hrs by Annexin V-FITC/7-AAD or propidium iodide staining-based flow cytometric analysis (reference value: 1.99%); type: cell-based; conditions: l02, 72 h
HepG2 [12] = experiment: Induction of apoptosis in human HepG2 cells assessed as late apoptotic cells at 0.3 uM after 72 hrs by Annexin V-APC/7-AAD or propidium iodide staining-based flow cytometric analysis (reference value: 4.14%); type: functional
L02 [13] = experiment: Induction of apoptosis in human LO2 cells assessed as late apoptotic cells at 50 uM after 72 hrs by Annexin V-FITC/7-AAD or propidium iodide staining-based flow cytometric analysis (reference value: 0.11%); type: cell-based; conditions: l02, 72 h
HepG2 [14] = experiment: Induction of apoptosis in human HepG2 cells assessed as nuclear fragmentation at 1.2 uM after 48 hrs by Hoechst 33258 staining-based fluorescent microscopic analysis; type: functional, cell-based
How it was run: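 HepG2 cells grown on coverslips were treated for 48 h at 0.3, 0.6 or 1.2 μM, then fixed in 4% paraformaldehyde for 10 min. After PBS washes, cells were stained with Hoechst 33258 for 5 min and washed again. Nuclear morphology was examined by fluorescence imaging at 350 nm excitation and 460 nm emission.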

HepG2 [15] = experiment: Cell cycle arrest in human HepG2 cells assessed as accumulation at S phase at 0.3 uM after 72 hrs by propidium iodide staining-based flow cytometric analysis (reference value: 44.6%); type: functional; how it was run: as §2
HepG2 [16] = experiment: Induction of apoptosis in human HepG2 cells assessed as reduction in procaspase-3 expression levels at 2 uM after 24 hrs by membrane-based sandwich immunoassay; type: functional, cell-based
How it was run: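 HepG2 cells exposed to 2 μM for 24 h. Proteins extracted per kit protocol. Relative levels of 35 apoptosis-related proteins measured on a human apoptosis antibody array.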

HepG2 [17] = experiment: Induction of apoptosis in human HepG2 cells assessed as reduction in Hsp60 expression levels at 2 uM after 24 hrs by membrane-based sandwich immunoassay; type: functional, cell-based
How it was run: (§3)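 HepG2 cells treated at 2 μM for 24 h; protein extracts prepared per the kit protocol. Relative levels of 35 apoptosis-related proteins measured with a human apoptosis antibody array.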

HepG2 [18] = experiment: Induction of apoptosis in human HepG2 cells assessed as reduction in HO-1 expression levels at 2 uM after 24 hrs by membrane-based sandwich immunoassay; type: functional, cell-based; how it was run: as §3
HepG2 [19] = experiment: Induction of apoptosis in human HepG2 cells assessed as reduction in Hsp70 expression levels at 2 uM after 24 hrs by membrane-based sandwich immunoassay; type: functional, cell-based; how it was run: as §3

Row | SMILES | Activity (PC-3 [1]) | viability at 0.31 µM (PC-3 [2]) | Activity (PC-3 [3]) | Activity (PC-3 [4]) | Activity (PC-3 [5]) | Activity (PC-3 [6]) | Activity (PC-3 [7]) | viability at 72 h, 1.25 µM [8] | Activity (HepG2 [9]) | Activity (HepG2 [10]) | Activity (L02 [11]) | Activity (HepG2 [12]) | Activity (L02 [13]) | Activity (HepG2 [14]) | Activity (HepG2 [15]) | Activity (HepG2 [16]) | Activity (HepG2 [17]) | Activity (HepG2 [18]) | Activity (HepG2 [19])
1 | COc1ccc(-c2cc(=O)c3c(O)c(OC)c(O[C@@H]4O[C@H](C(=O)NCCOc5no[n+]([O-])c5S(=O)(=O)c5ccccc5)[C@@H](O)[C@H](O)[C@H]4O)cc3o2)cc1 | 5.21% | 61.6% | 35.91% | Active | 14.91% | Active | Active | 78.4% |  |  |  |  |  |  |  |  |  |  | 
2 | O=C(NCCCOc1no[n+]([O-])c1S(=O)(=O)c1ccccc1)[C@H]1O[C@@H](Oc2cc3oc(-c4ccc(OCc5ccccc5)cc4)cc(=O)c3c(O)c2OCc2ccccc2)[C@H](O)[C@@H](O)[C@@H]1O |  |  |  |  |  |  |  |  | 2.31% | 50.45% | 1.53% | 13.5% | 9.83% | Active | 47.14% | Active | Active | Active | Active

— ChEMBL document CHEMBL4052629, “Scutellarin derivatives as apoptosis inducers: Design, synthesis and biological evaluation” (Eur J Med Chem, 2017)
